Only some compounds are listed: those with a hit (about 1.7% of all), similar ones and a draw of the others.
Cneo AK release – causes C. neoformans cell lysis; adenylate kinase release luminescence, 4 h; normalised: neutral wells 0, clomiphene wells 100; lysis activity, % at 15 µM; 360,000 tested, 0.2% active;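 active = mean lysis activity across replicates of at least 80%, whatever share of replicates individually reach that level; inactive = mean lysis activity below 80%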
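Schedule: static 4 h at 37 °C with compound, 1 h detection; system: C. neoformans cells; benchmarks: Clomiphene as positive control; buffer or medium: fresh YPD medium; measure: luminescence rise reflecting yeast cell lysis; measured by: luminescent adenylate kinase detection reagent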
Ecoli rRNA inh – selective bacterial rRNA inhibition in E. coli; 350,000 tested, 1.6% active; GFP signal change (wild-type ribosome), % (no concentration beside the values); E. coli WT GFP vs humanized-ribosome RFP mutants, fluorescence, 24 h; hits give low values; DMSO median 0, no signal -100;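 active = significant combined selectivity score with lowered wild-type GFP, culture density cut under 30%, mutant RFP and density less affected; inactive = any of these conditions unmet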
CaV13 FRET inh – Disruptors of the CACNA1D IQ motif to Ca2+-dependent inactivation inhibitor domain association, primary screening, Förster resonance energy transfer in intact living …. HEK cells, CFP/YFP FRET ICDI-IQ, plate reader, 10 min; percent FRET-ratio fall versus neutral wells. inhibition, % at 12.3 µM. 340,000 tested, 0.098% active. AID 743397;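 active = mean replicate inhibition of at least 30% and at least 1% of replicates passing that level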;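 also: 0% = median of the neutral control wells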
CFTR F508del cor – correctors of CFTR F508del function in bronchial epithelial cells; CFBE cells, YFP halide quenching; stimulated with forskolin plus potentiator P3; % fluorescence drop versus neutral controls; activity (quench increase), % at 7.58 µM; 350,000 tested, 0.36% active; AID 720511;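 active = mean added fluorescence quench of at least 8% versus neutral control, with both replicates also reaching 8%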;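 also: cells transiently co-express mutant CFTR-F508del with the halide-sensitive YFP; corrector assay measuring rescue of mutant channel to the surface after 24 h compound exposure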
Numbers without * were called inactive; / = no result given; ! = not confirmed by another sample.

SMILES | Cneo AK release | Ecoli rRNA inh | CaV13 FRET inh | CFTR F508del cor
CO[C@H]1CN(C)C(=O)c2ccc(NC(=O)C3CCCC3)cc2OC[C@@H](C)N(CCC(F)(F)F)C[C@H]1C | 2.2 | -1.0 | / | 2.5
CC(=O)N1c2ccc(S(=O)(=O)N(C)c3cc(C)ccc3C)cc2CC1C (stereo not drawn) | 0.8 | -29.3* | -2.7 | 3.3
COc1cccc(/C=N/NC(=O)c2c(-c3ccccc3)noc2C)c1OC | 0.9 | -19.9* | -7.6 | -1.2
Cc1ccc(S(=O)(=O)N2[C@@H](c3ccccc3)C(C(=O)O)=CC[C@H]2c2cccs2)cc1 | 0.3 | -35.8 | -9.1 | -1.0
Cc1cccc(Nc2nc(N)c([N+](=O)[O-])c(NCc3ccccc3)n2)c1 | 0.2 | -14.2 | -5.4 | -0.3
COc1ccccc1C(=O)N/C(=C\c1ccc(Br)cc1)C(=O)N1CCCC1 | -1.4 | -40.2* | -4.9 | /
C[C@]12CCC3C4(C=CC5(C=C4C(=O)c4ccc(F)c(F)c4)C[C@@H](O)CC[C@]35C)C1CC[C@@]2(O)CN1CCC(C(N)=O)CC1 (stereo partly drawn) | 0.2 | / | / | -0.3
CC(/C=C/c1ccc(O)cc1)=NNc1ccccc1 | -2.2 | -21.2* | -6.3 | 17.6*
Cc1cccc(Nc2nc(N)nc(-c3oc4ccccc4c3C)n2)c1 | -0.9 | 17.6 | -4.5 | 12.3*
C[C@H]1CN([C@@H](C)CO)S(=O)(=O)c2ccc(C3=CCCC3)cc2O[C@@H]1CN(C)C(=O)c1ccncc1 | -3.0 | 0.4 | / | 1.4
CCCn1nc(NC(=O)C(C)(C)C)c2cc3cc(OC)ccc3nc21 | -3.3 | 5.3 | 1.3 | -2.0
COc1ccc(C)cc1NCc1cc(=O)oc2cc(-c3ccccc3)c(O)cc12 | / | / | -3.8 | /
Nc1ccc2c(c1)C(=O)c1cc(N)c(Cl)cc1-2 | -4.1 | -18.6* | -9.3 | 1.1
CC(C)c1ccc(OCC(=O)NCc2ccccc2)cc1 | 0.2 | -22.2* | -19.5 | 1.3
COc1cc(C(=O)ON=C2C3CC4CC(C3)CC2C4)cc(OC)c1OC | 0.3 | -21.8* | -3.0 | -3.1
COc1ccccc1CCNC(=O)c1cc(COc2cccc(C(F)(F)F)c2)on1 | 4.3 | -33.5* | -5.7 | 1.0
O=C(NC1CCCCC1)c1cc(C2CC2)nn1-c1ccccc1 | 2.1 | -6.4 | -6.3 | 22.5*
CCC(=O)N1C[C@H](O)COC[C@H]2O[C@H](CC(=O)NCc3cc(F)cc(F)c3)CC[C@@H]21 | 60.1 | 5.2 | / | 0.9
C[C@@H]1CCCCO[C@H](CN(C)C(=O)CCC(F)(F)F)[C@H](C)CN([C@@H](C)CO)C(=O)c2cc(NS(C)(=O)=O)ccc2O1 | / | -2.6 | / | -0.8
COc1ccc(NC(=O)N(C)C[C@H]2OCc3ccccc3-c3ccccc3C(=O)N([C@@H](C)CO)C[C@@H]2C)cc1 | / | 0.5 | / | /
Cc1nn(-c2ccccc2)c(C)c1NC(=O)COC(=O)c1ccccc1 | -1.2 | 11.4 | -2.6 | -1.2
COc1cc(/C=C2\SC(N3CCCCC3)=NC2=O)cc(OC)c1OC | / | -28.0* | -5.1 | -0.4
O=c1oc(-c2cc3ccccc3o2)nc2sc3c(c12)CCCC3 | -2.5 | -22.8* | -7.2 | 2.2
COc1ccc(C(=O)Nc2nc3ccc(S(C)(=O)=O)cc3s2)cc1 | 3.1 | / | -4.1 | /
CC(=O)N1CCN(C(=O)c2oc3ccccc3c2C)CC1 | -1.0 | 11.7 | / | 1.6
SMILES | Cneo AK release | Ecoli rRNA inh | CaV13 FRET inh | CFTR F508del cor
CO[C@H]1CN(C)C(=O)c2cc(NS(=O)(=O)CC(F)(F)F)ccc2OC[C@H](C)N(Cc2cccnc2)C[C@@H]1C | 102.9* | -0.6 | / | -3.2
C[C@H]1CCCCO[C@H](CN(C)S(=O)(=O)c2ccc(F)cc2)[C@@H](C)CN([C@@H](C)CO)C(=O)c2cc(NS(C)(=O)=O)ccc2O1 | -7.8 | 0.3 | / | 1.1
COc1ccc(NC(=O)Nc2ccc3c(c2)C(=O)N([C@H](C)CO)C[C@@H](C)[C@H](CN(C)C(=O)NC(C)C)O3)cc1 | 8.4 | 2.5 | / | 1.9
Cc1cc2oc(C(=O)N3CCN(Cc4ccccc4)CC3)c(C)c2cc1C | / | -46.3* | -4.6 | -1.4
CCOC(=O)c1c(NC(=O)CSc2nnc(-c3ccccc3)n2CC)sc(C(C)=O)c1C | 3.2 | -37.0* | -7.0 | /
C=CCn1c(O)c(C2=c3ccccc3=NC2=O)sc1=Nc1ccc(O)cc1 | 6.0 | -8.0* | -10.2 | 5.5
COc1c(Cl)cc(-c2noc(C)c2C(=O)NCc2ccc3c(c2)OCO3)cc1Cl | -4.2 | -15.6 | 70.7* | 0.9
N#Cc1ccc(-c2ccc3c(c2)[C@H]2[C@H](CCN2S(=O)(=O)c2ccccc2F)[C@@H](CO)N3)cc1 | 4.0 | -14.9 | / | 14.8*
CCCNC(=O)Nc1ccc2c(c1)C(=O)N(C)C[C@H](OC)[C@H](C)CN(Cc1ccc(-c3ccccn3)cc1)[C@H](C)CO2 | -5.5 | -2.9 | / | 0.1
Cc1noc(C)c1NC(=O)Nc1ccc2c(c1)C(=O)N([C@H](C)CO)C[C@H](C)[C@@H](CN(C)S(=O)(=O)c1ccccc1)OCCCC[C@@H](C)O2 | 44.4 | 1.0 | / | -0.2
CSc1ccc(Cl)c(C(=O)N2CCOc3ccccc32)c1 | 2.3 | -27.7 | 51.6* | -2.5
COc1ccc(C)cc1NC(=O)NNC(=O)C1CCC(C(C)(C)C)CC1 (stereo not drawn) | 2.1 | -17.2* | 10.3 | -2.5
COC(=O)c1ccc(OCC2c3cc(OC)c(OC)cc3CCN2C(C)=O)cc1 (stereo not drawn) | -1.6 | 7.6 | -1.9 | 1.3
Cc1ccc(NC(=O)CCl)cc1S(=O)(=O)N1CCCCCC1 | / | -15.7* | -4.2 | -3.6
Fc1ccc(Br)cc1C1C=C(c2ccc(Br)cc2)Nc2ncnn21 (stereo not drawn) | -1.1 | -30.0* | -25.4 | /
Cn1ncc(Br)c1C(=O)N1CCCC1 | -2.9 | 13.1 | / | -1.3
CO[C@H]1CN(C)C(=O)c2ccc(NC(=O)c3ccc4c(c3)OCO4)cc2OC[C@@H](C)NC[C@H]1C | -20.6 | -0.1 | / | 3.5
CCCNC(=O)N1C[C@@H](C)[C@@H](OC)CN(C)C(=O)c2cc(NS(C)(=O)=O)ccc2OC[C@@H]1C | -3.0 | -0.9 | / | 2.1
COC(=O)C(NC(C)=O)(Nc1nc(C)cs1)C(F)(F)F (stereo not drawn) | 1.8 | / | -3.0 | /
COCC(=O)Nc1ccc2c(c1)OC[C@@H](C)N(C(=O)Cc1cccnc1)C[C@H](C)[C@@H](OC)CN(C)C2=O | 91.8* | 1.9 | / | 0.6
CC(=O)N(C)C[C@H]1Oc2ncc(-c3ccc(C#N)cc3)cc2C(=O)N([C@@H](C)CO)C[C@@H]1C | -0.7 | 7.8 | / | -1.9
CC(=NNC(=S)N1CC2CCC(CC2)C1)c1cnccn1 | / | 6.6 | -7.4 | 10.7*
CCN1/C(=C/c2ccc3cc(C)ccc3[n+]2CC)Sc2ccccc21 | / | 88.0 | -65.0 | -37.9
O=C(NN=C1c2ccccc2-c2ccccc21)c1ccccc1 | 41.1 | -32.4* | -4.0 | -0.3
COc1cc(C2c3sc(=O)[nH]c3SC3C4CCC(C4)C23)ccc1O (stereo not drawn) | 1.4 | -31.9* | -8.1 | -1.2
